# Reference: article PMC6919324 (European journal of pharmaceutics and biopharmaceutics : …, 2019)
# Experiments:
# P-gp [1] = target: T1, P-gp (Homo sapiens, UniProt P08183); assay: Caco-2 transwell basolateral to apical transport of P-gp substrates; assay type: in vitro ADME
# P-gp [2] = target: T1, P-gp; assay: Biosimilar mucus transport study of R123 in Caco-2 transwells; assay type: in vitro ADME
# P-gp [3] = target: P-gp (Mus musculus, UniProt P21447); assay: Ex vivo mouse jejunum intestinal sac, mucosal to serosal R123 transport; assay type: in vitro ADME, BALB/c mice; details: BALB/c, with microdevices, 3000 microdevices/cm^2
# Chain of P-gp (Mus musculus, UniProt P21447) (P21447 whole entry): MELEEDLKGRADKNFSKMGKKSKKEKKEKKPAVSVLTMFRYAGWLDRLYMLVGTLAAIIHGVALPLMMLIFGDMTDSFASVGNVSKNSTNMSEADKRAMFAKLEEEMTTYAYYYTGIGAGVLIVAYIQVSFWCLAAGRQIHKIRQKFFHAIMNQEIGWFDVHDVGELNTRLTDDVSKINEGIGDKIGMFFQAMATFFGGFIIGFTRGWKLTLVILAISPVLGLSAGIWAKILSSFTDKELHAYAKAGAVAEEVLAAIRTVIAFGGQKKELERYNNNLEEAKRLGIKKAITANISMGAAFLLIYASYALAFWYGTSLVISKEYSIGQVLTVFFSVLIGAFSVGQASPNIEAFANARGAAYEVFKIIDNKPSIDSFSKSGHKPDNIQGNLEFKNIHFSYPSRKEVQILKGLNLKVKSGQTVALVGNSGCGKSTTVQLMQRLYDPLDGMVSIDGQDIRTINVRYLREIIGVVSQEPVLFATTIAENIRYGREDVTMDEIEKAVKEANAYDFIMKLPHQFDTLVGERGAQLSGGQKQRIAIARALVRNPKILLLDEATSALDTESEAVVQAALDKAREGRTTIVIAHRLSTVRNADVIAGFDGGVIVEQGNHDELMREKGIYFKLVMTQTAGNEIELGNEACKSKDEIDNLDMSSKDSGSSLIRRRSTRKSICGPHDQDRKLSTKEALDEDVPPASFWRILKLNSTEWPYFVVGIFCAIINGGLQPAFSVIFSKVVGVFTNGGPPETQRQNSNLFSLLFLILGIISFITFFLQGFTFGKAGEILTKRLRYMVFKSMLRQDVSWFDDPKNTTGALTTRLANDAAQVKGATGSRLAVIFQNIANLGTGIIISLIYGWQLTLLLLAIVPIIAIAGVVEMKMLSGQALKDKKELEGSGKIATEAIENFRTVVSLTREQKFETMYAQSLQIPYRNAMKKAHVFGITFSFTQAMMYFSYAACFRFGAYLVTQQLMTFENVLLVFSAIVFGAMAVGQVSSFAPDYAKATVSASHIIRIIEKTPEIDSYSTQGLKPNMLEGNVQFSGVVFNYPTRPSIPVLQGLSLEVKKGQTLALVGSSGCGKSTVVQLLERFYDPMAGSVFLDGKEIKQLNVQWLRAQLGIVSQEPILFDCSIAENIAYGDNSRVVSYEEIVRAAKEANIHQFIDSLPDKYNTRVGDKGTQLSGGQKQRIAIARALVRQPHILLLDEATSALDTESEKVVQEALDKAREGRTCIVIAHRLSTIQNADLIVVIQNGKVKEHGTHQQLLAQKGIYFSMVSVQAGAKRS
# Outline: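 Intestinal sacs from three BALB/c mice aged 18–20 weeks, with one end tied off, were incubated in media at 37°C. Over time the serosal-side solution was removed and replaced with fresh media. Fluorescence of the removed solution was read at excitation 495 nm and emission 560 nm.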
# T1 sequence (P08183 whole entry): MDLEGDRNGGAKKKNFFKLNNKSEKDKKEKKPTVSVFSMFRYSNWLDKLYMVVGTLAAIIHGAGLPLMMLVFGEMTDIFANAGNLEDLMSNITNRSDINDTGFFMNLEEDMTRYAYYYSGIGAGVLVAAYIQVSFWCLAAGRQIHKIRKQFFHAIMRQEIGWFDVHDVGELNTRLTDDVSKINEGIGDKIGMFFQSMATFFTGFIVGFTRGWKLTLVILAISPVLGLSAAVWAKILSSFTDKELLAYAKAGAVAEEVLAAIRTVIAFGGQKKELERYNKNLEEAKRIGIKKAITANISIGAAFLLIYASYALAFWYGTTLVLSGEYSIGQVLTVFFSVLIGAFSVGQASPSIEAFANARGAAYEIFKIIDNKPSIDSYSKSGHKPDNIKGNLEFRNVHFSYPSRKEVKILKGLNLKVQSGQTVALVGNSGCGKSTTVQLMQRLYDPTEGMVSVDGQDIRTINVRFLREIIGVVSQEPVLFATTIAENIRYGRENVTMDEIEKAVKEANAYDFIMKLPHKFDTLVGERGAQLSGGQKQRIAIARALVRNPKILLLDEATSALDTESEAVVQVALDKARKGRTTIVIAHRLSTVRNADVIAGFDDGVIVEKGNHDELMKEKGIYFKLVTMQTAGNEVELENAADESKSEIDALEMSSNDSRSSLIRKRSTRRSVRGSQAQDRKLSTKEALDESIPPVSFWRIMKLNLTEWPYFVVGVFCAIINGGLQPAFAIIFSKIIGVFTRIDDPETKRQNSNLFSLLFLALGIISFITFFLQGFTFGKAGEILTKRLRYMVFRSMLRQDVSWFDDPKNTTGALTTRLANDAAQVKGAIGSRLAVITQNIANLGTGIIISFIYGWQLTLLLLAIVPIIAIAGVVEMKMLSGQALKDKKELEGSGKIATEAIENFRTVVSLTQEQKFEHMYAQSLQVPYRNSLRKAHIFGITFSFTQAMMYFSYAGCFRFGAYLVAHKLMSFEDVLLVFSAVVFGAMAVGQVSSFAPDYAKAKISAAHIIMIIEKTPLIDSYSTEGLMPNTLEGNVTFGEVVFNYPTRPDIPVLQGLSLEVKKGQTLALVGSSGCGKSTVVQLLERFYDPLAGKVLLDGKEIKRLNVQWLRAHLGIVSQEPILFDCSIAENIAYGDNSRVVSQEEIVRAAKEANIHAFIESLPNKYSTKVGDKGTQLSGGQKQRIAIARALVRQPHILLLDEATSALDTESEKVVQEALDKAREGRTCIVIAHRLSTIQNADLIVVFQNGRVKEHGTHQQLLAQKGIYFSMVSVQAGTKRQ
SMILES,Papp B→A (P-gp [1]) [×10⁻⁶ cm/s],Papp B→A at 5 µM (P-gp [2]) [×10⁻⁶ cm/s],Papp at 5 µM (P-gp [3]) [×10⁻⁶ cm/s]
"COc1cccc2c1C(=O)c1c(O)c3c(c(O)c1C2=O)C[C@@](O)(C(=O)CO)C[C@@H]3O[C@H]1C[C@H](N)[C@H](O)[C@H](C)O1 [Doxorubicin, doxorubicin]",1.9 ± 0.35,–,–
"COC(=O)c1ccccc1-c1c2ccc(=N)cc-2oc2cc(N)ccc12 [R123, rhodamine 123]",8.03 ± 3.5,9.25 ± 3.8,0.35
